Assay results published in ChEMBL document CHEMBL2163189, “Discovery and characterization of an inhibitor of glucosylceramide synthase” (J Med Chem, 2012).

Experiments:
[1] = Drug uptake in C57BL6 mouse Fat at 10 mg/kg, po after 24 hrs; type: ADME, organism-based; parameters: dose 10 mg/kg, route oral; conditions: fat (adipose tissue), read-out: Drug uptake
Procedure, shortened: (§1)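 Male C57BL6 mice, n = 3, given a single oral dose of 10 mpk. Compound levels in tissue or plasma were measured 24 h after the dose. Values are mean ± SD.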

[2] = AUC ( 0 to t) in CD rat at 5 mg/kg; type: ADME, organism-based; parameters: dose 5 mg/kg; conditions: plasma
Procedure, shortened: (§2)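 Female CD rats, n = 3, given 5 mpk. The HCl salt in saline served as both the oral and the iv formulation. Values are mean ± SD.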

[3] = Half life in CD rat at 5 mg/kg; type: ADME, organism-based; parameters: dose 5 mg/kg; conditions: in vivo; procedure, shortened: as §2
[4] = Cmax in CD rat at 5 mg/kg; type: ADME, organism-based; parameters: dose 5 mg/kg; conditions: in vivo; procedure, shortened: as §2
[5] = Drug uptake in C57BL6 mouse muscle at 10 mg/kg, po after 24 hrs; type: ADME, organism-based, Muscle tissue; parameters: dose 10 mg/kg, route oral; conditions: read-out: Drug uptake; procedure, shortened: as §1
[6] = Oral bioavailability in CD rat at 5 mg/Kg; type: ADME, organism-based; conditions: in vivo; procedure, shortened: as §2
[7] = Volume of distribution at steady state in CD rat at 5 mg/Kg; type: ADME, organism-based; conditions: in vivo, read-out: Vdss; procedure, shortened: as §2
[8] = Clearance in CD rat at 5 mg/kg; type: ADME, organism-based; parameters: dose 5 mg/kg; conditions: in vivo; procedure, shortened: as §2
[9] = Tmax in CD rat at 5 mg/kg; type: ADME, organism-based; parameters: dose 5 mg/kg; conditions: in vivo; procedure, shortened: as §2
[10] = Plasma concentration in C57BL6 mouse at 10 mg/kg, po after 24 hrs; type: ADME, organism-based; parameters: dose 10 mg/kg, route oral; procedure, shortened: as §1
[11] = Drug uptake in C57BL6 mouse liver at 10 mg/kg, po after 24 hrs; type: ADME, organism-based; parameters: dose 10 mg/kg, route oral; conditions: read-out: Drug uptake; procedure, shortened: as §1
[12] = Metabolic stability in mouse liver microsome assessed as compound conversion at 15 uM after 30 mins; type: ADME; conditions: liver microsomes, read-out: Drug metabolism
[13] = Plasma concentration in mouse at 100 mg/kg, po after 4 hrs; type: ADME, organism-based; parameters: dose 100 mg/kg, route oral
Procedure, shortened: (§3)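 Female nude mice (n = 3) given 100 mpk orally. Plasma compound levels measured 1 and 4 h after dosing, reported as mean ± SD.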

[14] = Plasma concentration in mouse at 100 mg/kg, po after 1 hr; type: ADME, organism-based; parameters: dose 100 mg/kg, route oral; procedure, shortened: as §3

| SMILES | metabolised at 0.5 h, 15 µM [12] | further results |
| --- | --- | --- |
| Cl.NC1C[C@H]2CC[C@@H](C1)N2C(=O)[C@H](Cc1ccc(Br)cc1)NC(=O)C1(c2ccc(OC(F)(F)F)cc2)CC1 (stereo partly drawn) |  | concentration at 24 h [1]: 800 nM; AUC(0-t) [2]: 5.8 µM·h; half-life [3]: 25.3 h; Cmax [4]: 300 nM; concentration at 24 h [5]: 1800 nM; bioavailability [6]: 88.1%; Vd [7]: 19.3 L/kg; clearance [8]: 9.58 mL/min/kg; Tmax [9]: 8 h; concentration at 24 h [10]: 500 nM; concentration at 24 h [11]: 5900 nM |
| NC1C[C@H]2CC[C@@H](C1)N2C(=O)[C@H](Cc1ccc(Br)cc1)NC(=O)C1(c2ccc(OC(F)(F)F)cc2)CC1 (stereo partly drawn) | 7% |  |
| CN1CCN(C(=O)[C@H](Cc2c[nH]c3ccccc23)NC(=O)C2(c3ccc(Cl)cc3Cl)CC2)CC1 | 90% | concentration at 4 h [13]: 700 nM; concentration at 1 h [14]: 900 nM |
| CN1CCN(C(=O)[C@H](COCc2ccccc2)NC(=O)C2(c3ccc(Cl)cc3Cl)CC2)CC1 | 50% |  |
| CN1CCN(C(=O)[C@H](Cc2ccc(Cl)cc2Cl)NC(=O)C2(c3ccc(Cl)cc3Cl)CC2)CC1 | 80% | concentration at 4 h [13]: 5800 nM; concentration at 1 h [14]: 4200 nM |
| O=C([C@H](Cc1ccc(Cl)cc1Cl)NC(=O)C1(c2ccc(Cl)cc2Cl)CC1)N1CCNCC1 | 10% |  |
| C[C@@H]1CN(C(=O)[C@H](Cc2ccc(Cl)cc2Cl)NC(=O)C2(c3ccc(Cl)cc3Cl)CC2)CCN1 | 30% |  |
| CN(C)CCN(C)C(=O)[C@H](Cc1ccc(Cl)cc1Cl)NC(=O)C1(c2ccc(Cl)cc2Cl)CC1 | 70% |  |

The next lines start with results.

| metabolised at 0.5 h, 15 µM [12] | SMILES | further results |
| --- | --- | --- |
| 30% | O=C([C@H](Cc1ccc(Br)cc1)NC(=O)C1(c2ccc(Cl)cc2Cl)CC1)N1CCC(O)CC1 |  |
| 50% | NC1CCN(C(=O)[C@H](Cc2ccc(Br)cc2)NC(=O)C2(c3ccc(Cl)cc3Cl)CC2)CC1 |  |
| 10% | NC1CCCC(NC(=O)[C@H](Cc2ccc(Cl)cc2Cl)NC(=O)C2(c3ccc(Cl)cc3Cl)CC2)C1 (stereo partly drawn) |  |
| 20% | NC1C[C@H]2CC[C@@H](C1)N2C(=O)[C@H](Cc1ccc(Cl)cc1Cl)NC(=O)C1(c2ccc(Cl)cc2Cl)CC1 (stereo partly drawn) |  |
| 20% | NC1C[C@H]2CC[C@@H](C1)N2C(=O)[C@H](Cc1ccc(Br)cc1)NC(=O)C1(c2ccc(Cl)cc2Cl)CC1 (stereo partly drawn) |  |
| 8% | NC1C[C@H]2CC[C@@H](C1)N2C(=O)[C@H](Cc1ccc(Cl)cc1Cl)NC(=O)C1(c2ccc(OC(F)(F)F)cc2)CC1 (stereo partly drawn) |  |
| 80% | CN1CCN(C(=O)[C@H](Cc2ccccc2)NC(=O)C2(c3ccc(Cl)cc3Cl)CC2)CC1 |  |
| 73% | CN1CCN(C(=O)[C@H](Cc2ccc(Cl)cc2)NC(=O)C2(c3ccc(Cl)cc3Cl)CC2)CC1 |  |
| 90% | CN1CCN(C(=O)[C@H](Cc2ccc(Br)cc2)NC(=O)C2(c3ccc(Cl)cc3Cl)CC2)CC1 |  |
| 40% | C[C@H]1CN(C(=O)[C@H](Cc2ccc(Cl)cc2Cl)NC(=O)C2(c3ccc(Cl)cc3Cl)CC2)CCN1 |  |
| 90% | CN(C)CCN(C)C(=O)[C@H](Cc1ccc(Br)cc1)NC(=O)C1(c2ccc(Cl)cc2Cl)CC1 |  |
